Laboratory results from ChEMBL document CHEMBL1938258, “Discovery and molecular docking of quinolyl-thienyl chalcones as anti-angiogenic agents targeting VEGFR-2 tyrosine kinase” (Bioorg Med Chem Lett, 2012).

Assays:
[1] = target: Vascular endothelial growth factor receptor 2 (Homo sapiens, UniProt P35968); assay: Inhibition of VEGFR-2 after 1 hr by fluorescence polarization assay
In short: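 VEGFR kinase protein in a fluorescence polarization tyrosine kinase kit. Buffer was 20 mM HEPES pH 7.4, 5 mM MgCl2, 2 mM MnCl2, Na3VO4, ATP, 200 ng/mL enzyme and 1 ng/mL poly(Glu,Tyr) 4:1. After 1 h the reaction was stopped with 6 mM EDTA. Anti-phosphotyrosine antibody and PTK green tracer were added, and FP was read after 30 min at room temperature.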

[2] = tested on: HUVEC; assay: Antiangiogenic activity against VEGF-stimulated HUVEC cells after 72 hrs by BrdU method; format: functional, cell-based; conditions: Homo sapiens
In short: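 HUVEC grown overnight at 37 °C, 5% CO2 in 5% FBS medium on type 1 collagen-coated plates. Medium replaced by serum-free medium with graded inhibitor concentrations, then VEGF (10 ng/ml) added 30 min later. Cells incubated a further 72 h, with BrdU present for the last 18–24 h. IC50 taken as K from the fit y = Vmax(1 − x/(K+x)).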

Sequence of Vascular endothelial growth factor receptor 2 (P35968 whole entry): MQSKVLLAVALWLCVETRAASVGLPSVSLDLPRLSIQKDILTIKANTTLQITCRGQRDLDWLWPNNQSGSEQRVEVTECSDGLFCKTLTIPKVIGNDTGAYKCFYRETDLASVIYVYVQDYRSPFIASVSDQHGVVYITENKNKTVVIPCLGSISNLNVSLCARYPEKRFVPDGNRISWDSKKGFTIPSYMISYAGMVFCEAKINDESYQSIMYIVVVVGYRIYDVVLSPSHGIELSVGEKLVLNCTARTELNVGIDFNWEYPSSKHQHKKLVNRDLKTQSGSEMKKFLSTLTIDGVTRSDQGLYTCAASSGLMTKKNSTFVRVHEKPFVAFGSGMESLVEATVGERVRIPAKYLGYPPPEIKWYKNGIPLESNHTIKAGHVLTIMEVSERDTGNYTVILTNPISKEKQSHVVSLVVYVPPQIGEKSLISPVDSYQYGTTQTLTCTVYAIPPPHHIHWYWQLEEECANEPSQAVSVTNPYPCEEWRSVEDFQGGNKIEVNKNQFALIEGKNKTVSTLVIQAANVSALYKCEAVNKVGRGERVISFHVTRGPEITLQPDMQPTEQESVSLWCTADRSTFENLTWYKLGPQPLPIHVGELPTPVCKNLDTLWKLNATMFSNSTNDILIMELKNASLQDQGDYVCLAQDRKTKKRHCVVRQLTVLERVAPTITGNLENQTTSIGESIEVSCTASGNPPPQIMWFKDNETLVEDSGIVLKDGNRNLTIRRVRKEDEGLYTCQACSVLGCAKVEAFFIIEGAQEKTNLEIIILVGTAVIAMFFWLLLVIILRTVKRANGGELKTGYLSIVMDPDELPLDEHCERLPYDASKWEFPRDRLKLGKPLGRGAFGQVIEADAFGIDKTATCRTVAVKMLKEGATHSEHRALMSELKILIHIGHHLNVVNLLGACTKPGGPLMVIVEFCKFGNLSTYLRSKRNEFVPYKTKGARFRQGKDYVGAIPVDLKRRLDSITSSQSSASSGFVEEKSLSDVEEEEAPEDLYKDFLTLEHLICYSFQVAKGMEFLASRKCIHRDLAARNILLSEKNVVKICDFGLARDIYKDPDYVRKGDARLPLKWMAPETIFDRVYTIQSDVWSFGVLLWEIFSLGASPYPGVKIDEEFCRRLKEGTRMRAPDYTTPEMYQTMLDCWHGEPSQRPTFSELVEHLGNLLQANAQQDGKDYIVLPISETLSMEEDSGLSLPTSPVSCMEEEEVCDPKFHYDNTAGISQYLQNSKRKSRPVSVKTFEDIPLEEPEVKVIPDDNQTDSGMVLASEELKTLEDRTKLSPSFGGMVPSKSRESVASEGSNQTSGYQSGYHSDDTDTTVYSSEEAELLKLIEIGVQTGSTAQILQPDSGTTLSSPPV

Compound | IC50 [1] | IC50 [2]
Cc1ccc2cc(/C=C/C(=O)c3ccsc3)c(Cl)nc2c1 | 0.208 µM | 0.107 µM
Cc1ccc2cc(/C=C/C(=O)c3sccc3C)c(Cl)nc2c1 | 0.157 µM | 0.124 µM
Cc1ccc2cc(/C=C/C(=O)c3cc(C)sc3C)c(Cl)nc2c1 | 0.561 µM | 0.294 µM
Cc1ccc2cc(/C=C/C(=O)c3sccc3Cl)c(Cl)nc2c1 | 0.0827 µM | 0.034 µM
Cc1ccc2cc(/C=C/C(=O)c3cc(Cl)sc3Cl)c(Cl)nc2c1 | 0.0734 µM | 0.0218 µM
Cc1cccc2cc(/C=C/C(=O)c3ccsc3)c(Cl)nc12 | 0.389 µM | 0.291 µM
Cc1ccsc1C(=O)/C=C/c1cc2cccc(C)c2nc1Cl | 0.267 µM | 0.189 µM
Cc1csc(C(=O)/C=C/c2cc3cccc(C)c3nc2Cl)c1 | 0.233 µM | 0.153 µM
Cc1ccc(C(=O)/C=C/c2cc3cccc(C)c3nc2Cl)s1 | 0.262 µM | 0.145 µM
Cc1cc(C(=O)/C=C/c2cc3cccc(C)c3nc2Cl)c(C)s1 | > 1 µM | 
Cc1cccc2cc(/C=C/C(=O)c3sccc3Cl)c(Cl)nc12 | 0.13 µM | 0.0915 µM
Cc1cccc2cc(/C=C/C(=O)c3ccc(Cl)s3)c(Cl)nc12 | 0.189 µM | 0.116 µM
Cc1cccc2cc(/C=C/C(=O)c3cc(Cl)sc3Cl)c(Cl)nc12 | 0.358 µM | 0.295 µM
Cc1cccc2cc(/C=C/C(=O)c3sccc3Br)c(Cl)nc12 | 0.313 µM | 0.187 µM
Cc1cccc2cc(/C=C/C(=O)c3ccc(I)s3)c(Cl)nc12 | 0.482 µM | 0.284 µM

Now from value to molecule, other results behind:

IC50 [1] | Compound | IC50 [2]
0.169 µM | Cc1csc(C(=O)/C=C/c2cc3cc(C)ccc3nc2Cl)c1 | 0.106 µM
0.287 µM | Cc1ccc2nc(Cl)c(/C=C/C(=O)c3ccsc3)cc2c1 | 0.107 µM
0.185 µM | Cc1ccc2nc(Cl)c(/C=C/C(=O)c3sccc3C)cc2c1 | 0.127 µM
0.176 µM | Cc1ccc2nc(Cl)c(/C=C/C(=O)c3ccc(C)s3)cc2c1 | 0.128 µM
0.453 µM | Cc1ccc2nc(Cl)c(/C=C/C(=O)c3cc(C)sc3C)cc2c1 | 0.229 µM
0.0871 µM | Cc1ccc2nc(Cl)c(/C=C/C(=O)c3sccc3Cl)cc2c1 | 0.0375 µM
0.107 µM | Cc1ccc2nc(Cl)c(/C=C/C(=O)c3ccc(Cl)s3)cc2c1 | 0.0594 µM
0.0814 µM | Cc1ccc2nc(Cl)c(/C=C/C(=O)c3cc(Cl)sc3Cl)cc2c1 | 0.0262 µM
0.129 µM | Cc1ccc2nc(Cl)c(/C=C/C(=O)c3sccc3Br)cc2c1 | 0.0619 µM
0.113 µM | Cc1ccc2nc(Cl)c(/C=C/C(=O)c3ccc(Br)s3)cc2c1 | 0.0884 µM
0.154 µM | Cc1ccc2nc(Cl)c(/C=C/C(=O)c3ccc(I)s3)cc2c1 | 0.129 µM
0.139 µM | Cc1csc(C(=O)/C=C/c2cc3ccc(C)cc3nc2Cl)c1 | 0.0989 µM
0.13 µM | Cc1ccc2cc(/C=C/C(=O)c3ccc(C)s3)c(Cl)nc2c1 | 0.102 µM
0.0922 µM | Cc1ccc2cc(/C=C/C(=O)c3ccc(Cl)s3)c(Cl)nc2c1 | 0.0495 µM
0.112 µM | Cc1ccc2cc(/C=C/C(=O)c3sccc3Br)c(Cl)nc2c1 | 0.0619 µM
0.104 µM | Cc1ccc2cc(/C=C/C(=O)c3ccc(Br)s3)c(Cl)nc2c1 | 0.0836 µM
0.148 µM | Cc1ccc2cc(/C=C/C(=O)c3ccc(I)s3)c(Cl)nc2c1 | 0.135 µM
0.367 µM | Cc1cccc2cc(/C=C/C(=O)c3ccc(Br)s3)c(Cl)nc12 | 0.243 µM
